Laboratory results reported in ChEMBL document CHEMBL4680130, “Substituted 4-phenylthiazoles: Development of potent and selective A, A and dual A/A adenosine receptor antagonists” (Eur J Med Chem, 2020).

Assays:
[1] = biological target: T1, Adenosine receptor A3 (Rattus norvegicus, UniProt P28647); assay: Displacement of [3H]NECA from rat adenosine receptor A3 expressed in CHO cell membranes incubated for 60 mins by radioligand competition assay; design: species or system Cell membrane
T1 sequence (P28647 whole entry): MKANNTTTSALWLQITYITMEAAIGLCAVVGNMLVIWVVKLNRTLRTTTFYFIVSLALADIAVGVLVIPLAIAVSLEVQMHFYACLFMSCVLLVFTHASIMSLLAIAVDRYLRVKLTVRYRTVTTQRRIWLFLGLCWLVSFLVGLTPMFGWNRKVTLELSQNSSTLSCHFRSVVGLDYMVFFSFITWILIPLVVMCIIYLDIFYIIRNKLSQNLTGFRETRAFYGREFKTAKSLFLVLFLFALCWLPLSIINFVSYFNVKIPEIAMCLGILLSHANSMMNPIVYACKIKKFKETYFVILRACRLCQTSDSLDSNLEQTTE

[2] = biological target: Adenosine receptor A2a (Rattus norvegicus) (UniProt P30543); assay: Displacement of [3H]MSX2 from adenosine receptor A2A in rat brain striatum membranes at 0.1 uM incubated for 30 mins by radioligand competition assay relative to control; conditions: Cell membrane
Chain of Adenosine receptor A2a (Rattus norvegicus) (P30543 whole entry): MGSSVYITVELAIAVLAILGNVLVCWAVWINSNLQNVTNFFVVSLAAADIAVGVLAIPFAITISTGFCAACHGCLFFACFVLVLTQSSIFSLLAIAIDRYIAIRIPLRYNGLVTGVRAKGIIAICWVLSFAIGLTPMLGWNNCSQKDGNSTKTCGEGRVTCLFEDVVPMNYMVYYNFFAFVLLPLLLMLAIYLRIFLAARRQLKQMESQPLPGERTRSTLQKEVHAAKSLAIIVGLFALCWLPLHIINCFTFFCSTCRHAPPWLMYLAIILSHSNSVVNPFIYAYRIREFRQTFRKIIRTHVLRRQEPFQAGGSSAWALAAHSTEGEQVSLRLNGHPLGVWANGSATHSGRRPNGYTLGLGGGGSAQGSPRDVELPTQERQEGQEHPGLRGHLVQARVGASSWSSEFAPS
Method in brief: (§1)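 A2A binding, [3H]MSX-2 1.0 nM. Membranes: rat brain striatum, or HEK293 cells expressing human A2A. Adenosine deaminase preincubation 20 min, then 30 min at rt in 50 mM Tris-HCl pH 7.4 with 2.5% DMSO. Nonspecific binding defined by 50 µM NECA. GF/B filtration, scintillation counting. Single-concentration percent inhibition, ≥3 experiments in duplicate or triplicate.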

[3] = biological target: T2, Adenosine receptor A2a (Homo sapiens, UniProt P29274); assay: Displacement of [3H]MSX2 from human adenosine receptor A2A expressed in HEK293 cell membranes incubated for 30 mins by radioligand competition assay; design: species or system Cell membrane
T2 sequence (P29274 whole entry): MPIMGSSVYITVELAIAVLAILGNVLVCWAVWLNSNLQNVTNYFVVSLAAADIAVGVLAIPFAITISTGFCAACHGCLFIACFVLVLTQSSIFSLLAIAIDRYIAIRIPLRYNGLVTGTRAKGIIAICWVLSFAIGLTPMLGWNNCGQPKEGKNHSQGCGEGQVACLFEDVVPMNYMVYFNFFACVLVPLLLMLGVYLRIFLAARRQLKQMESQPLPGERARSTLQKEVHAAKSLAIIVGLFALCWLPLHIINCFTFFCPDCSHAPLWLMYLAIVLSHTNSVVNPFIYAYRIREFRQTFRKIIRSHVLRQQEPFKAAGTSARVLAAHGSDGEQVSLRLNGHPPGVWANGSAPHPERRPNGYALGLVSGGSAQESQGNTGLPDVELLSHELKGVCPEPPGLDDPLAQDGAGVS

[4] = biological target: T3, Adenosine receptor A1 (Rattus norvegicus, UniProt P25099); assay: Displacement of [3H]CCPA from adenosine receptor A1 in rat brain cortex membranes incubated for 90 mins by radioligand competition assay; format: cell membranes, Cell membrane
T3 sequence (P25099 whole entry): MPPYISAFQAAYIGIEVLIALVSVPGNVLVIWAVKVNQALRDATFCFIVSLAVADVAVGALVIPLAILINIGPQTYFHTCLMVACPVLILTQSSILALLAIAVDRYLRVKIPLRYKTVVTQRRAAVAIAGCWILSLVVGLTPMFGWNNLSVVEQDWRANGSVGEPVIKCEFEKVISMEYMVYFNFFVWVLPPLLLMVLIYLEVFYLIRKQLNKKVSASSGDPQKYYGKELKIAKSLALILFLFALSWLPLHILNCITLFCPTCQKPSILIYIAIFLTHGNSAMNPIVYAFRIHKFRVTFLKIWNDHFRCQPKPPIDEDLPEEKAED

[5] = biological target: T4, Adenosine receptor A2b (Homo sapiens, UniProt P29275); assay: Displacement of [3H]PSB-603 from human adenosine receptor A2B expressed in CHO cell membranes incubated for 75 mins by radioligand competition assay; design: species or system Cell membrane
T4 sequence (P29275 whole entry): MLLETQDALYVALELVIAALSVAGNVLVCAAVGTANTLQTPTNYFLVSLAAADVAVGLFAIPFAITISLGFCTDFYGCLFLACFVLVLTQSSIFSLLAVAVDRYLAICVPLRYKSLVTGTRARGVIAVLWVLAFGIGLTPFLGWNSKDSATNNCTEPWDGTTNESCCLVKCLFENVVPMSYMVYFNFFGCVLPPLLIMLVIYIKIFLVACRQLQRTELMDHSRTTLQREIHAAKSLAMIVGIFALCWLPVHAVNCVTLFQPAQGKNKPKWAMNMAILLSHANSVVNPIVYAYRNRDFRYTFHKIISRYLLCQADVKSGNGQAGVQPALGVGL

[6] = biological target: T5, Adenosine receptor A1 (Homo sapiens, UniProt P30542); assay: Displacement of [3H]CCPA from human adenosine receptor A1 expressed in CHO cell membranes incubated for 90 mins by radioligand competition assay; design: species or system Cell membrane
T5 sequence (P30542 whole entry): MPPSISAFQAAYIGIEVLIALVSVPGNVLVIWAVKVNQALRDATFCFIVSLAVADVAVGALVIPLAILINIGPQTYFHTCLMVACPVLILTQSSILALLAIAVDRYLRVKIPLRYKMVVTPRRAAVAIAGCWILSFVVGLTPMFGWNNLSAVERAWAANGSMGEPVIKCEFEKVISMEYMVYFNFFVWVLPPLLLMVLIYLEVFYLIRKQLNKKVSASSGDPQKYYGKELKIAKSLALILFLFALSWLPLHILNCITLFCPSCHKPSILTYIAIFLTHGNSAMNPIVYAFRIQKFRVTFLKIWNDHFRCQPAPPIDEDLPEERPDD

[7] = biological target: Adenosine receptor A2a (Rattus norvegicus, UniProt P30543); assay: Displacement of [3H]MSX2 from adenosine receptor A2A in rat brain striatum membranes incubated for 30 mins by radioligand competition assay; format: cell membranes, Cell membrane
Chain of Adenosine receptor A2a (Rattus norvegicus, UniProt P30543) (P30543 whole entry): as the sequence (P30543 whole entry) above

[8] = biological target: T2, Adenosine receptor A2a; assay: Displacement of [3H]MSX2 from human adenosine receptor A2A expressed in HEK293 cell membranes at 0.1 uM incubated for 30 mins by radioligand competition assay relative to control; conditions: Cell membrane; method in brief: as §1
[9] = biological target: T6, Adenosine receptor A2b (Homo sapiens) (UniProt P29275); assay: Displacement of [3H]PSB-603 from human adenosine receptor A2B expressed in CHO cell membranes at 0.1 uM incubated for 75 mins by radioligand competition assay relative to control; conditions: Cell membrane
T6 sequence (whole entry): T4 sequence (P29275 whole entry)
Method in brief: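 CHO membranes expressing human or rat A2B, [3H]PSB-603 0.3 nM. Nonspecific binding defined by 10 µM DPCPX. Preincubated 20 min with adenosine deaminase, then 75 min at rt in Tris-HCl pH 7.4 with 2.5% DMSO. Filters washed with ice-cold 50 mM Tris-HCl containing 0.1% BSA; scintillation counting.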

[10] = biological target: T7, Adenosine receptor A3 (Homo sapiens, UniProt P0DMS8); assay: Displacement of [3H]PSB-11 from human adenosine receptor A3 expressed in CHO cell membranes incubated for 60 mins by radioligand competition assay; design: species or system Cell membrane
T7 sequence (P0DMS8 whole entry): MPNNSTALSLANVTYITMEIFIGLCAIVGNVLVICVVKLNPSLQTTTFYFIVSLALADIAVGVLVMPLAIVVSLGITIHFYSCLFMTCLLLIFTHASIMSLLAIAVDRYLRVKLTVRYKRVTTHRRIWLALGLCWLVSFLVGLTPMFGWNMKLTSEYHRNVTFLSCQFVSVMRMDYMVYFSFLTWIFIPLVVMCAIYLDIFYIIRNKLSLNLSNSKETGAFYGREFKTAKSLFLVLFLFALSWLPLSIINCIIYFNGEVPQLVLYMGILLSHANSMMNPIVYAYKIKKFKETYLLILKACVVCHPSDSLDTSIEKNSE

[11] = biological target: T8, Adenosine receptor A1 (Rattus norvegicus) (UniProt P25099); assay: Displacement of [3H]CCPA from adenosine receptor A1 in rat brain cortex membranes at 0.1 uM incubated for 90 mins by radioligand competition assay; conditions: Cell membrane
T8 sequence (whole entry): T3 sequence (P25099 whole entry)
Method in brief: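 A1 competition binding with [3H]CCPA, 0.5 nM. Membranes: CHO cells expressing human A1, or rat brain cortex. Membranes preincubated 20 min with adenosine deaminase (2 U/mL per mg protein). Incubation 90 min at rt in 50 mM Tris-HCl pH 7.4 with 2.5% final DMSO. Nonspecific binding defined by 10 µM 2-chloroadenosine. GF/B filtration, scintillation counting.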

[12] = biological target: T9, Adenosine receptor A3 (Homo sapiens) (UniProt P0DMS8); assay: Displacement of [3H]PSB-11 from human adenosine receptor A3 expressed in CHO cell membranes at 0.1 uM incubated for 60 mins by radioligand competition assay; conditions: Cell membrane
T9 sequence (whole entry): T7 sequence (P0DMS8 whole entry)
Method in brief: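 CHO membranes expressing human A3, [3H]PSB-11 0.5 nM. Nonspecific binding defined by 100 µM R-PIA. Adenosine deaminase preincubation 20 min, then 60 min at rt in 50 mM Tris-HCl pH 7.4 with 2.5% DMSO. Filtered on GF/B, scintillation counted.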

[13] = in the assay text read “at 1 uM” for “at 0.1 uM”

Row | SMILES | Ki [1] [nM] | inhibition [2] [%] | Ki [3] [nM] | Ki [4] [nM] | Ki [5] [nM] | Ki [6] [nM] | Ki [7] [nM] | inhibition ([8]; filed as antagonist, in the assay text read “1 uM” for “0.1 uM”) [%] | inhibition [9] [%] | Ki [10] [nM] | inhibition [8, 13] [%] | inhibition [11] [%] | inhibition ([12]; dose 1 µM, in the assay text read “1 uM” for “0.1 uM”) [%] | inhibition ([12]; filed as antagonist, dose 0.1 µM) [%] | inhibition ([11]; filed as antagonist) [%]
1 | Cn1c(=O)c2[nH]cnc2n(C)c1=O [THEOPHYLLINE] | > 100000 |  |  |  |  |  |  |  |  |  |  |  |  |  | 
2 | COc1ccc(C(=O)Nc2nc(-c3ccccc3)c(C(=O)c3ccccc3)s2)cc1 | > 1000 | 32 | > 1000 | 1.47 | > 100 | 36.7 | > 1000 | 41 | 2 | 25.4 |  |  |  |  | 
3 | CC[C@@H]1CN2C(=O)N(C)c3nc(-c4ccccc4)[nH]c3C2=N1 | > 10000 |  | 108 |  | 3700 |  |  |  |  |  |  |  |  |  | 
4 | COc1ccc(-n2c(-c3sc(NC(=O)c4ccco4)nc3-c3ccccc3)nc3ccccc3c2=O)cc1 | 973 |  | > 1000 | > 1000 | > 100 | > 1000 | > 1000 |  | 30 | 6.45 | 11 | 25 |  |  | 
5 | CCCCn1c(=O)c2[nH]c(C34CC5CC(CC3C5)C4)nc2n(CCCO)c1=O | 6500 |  |  | 0.124 | 187 |  | 552 |  |  | 2300 |  |  |  |  | 
6 | COc1ccc(C(=O)Nc2nc(-c3ccccc3)c(C(=O)c3ccc(OC)cc3)s2)cc1 |  | 16 | > 1000 | 1.77 | > 100 | 13.6 | > 1000 |  |  | > 1000 |  |  | 37 |  | 
7 | O=C(Nc1nc(-c2ccccc2)c(-c2ccccn2)s1)c1ccccc1 |  |  | 83.6 | 3.47 | > 100 | 90.8 | 391 |  |  | > 1000 |  |  |  |  | 
8 | CCCOC(=O)c1c(-c2ccccc2)nc(CC)c(C(=O)SCC)c1CCC |  |  | 3660 |  | > 10000 | > 10000 |  |  |  |  |  |  |  |  | 
9 | O=C(Nc1nc(-c2ccccc2)c(-c2nc3ccccc3c(=O)n2-c2ccccc2)s1)c1ccco1 |  | 33 | > 1000 | > 1000 | > 100 | > 1000 | > 1000 |  | 1 | 129 | 5 | 26 |  |  | 
10 | O=C(Nc1nc(-c2ccccc2)c(C(=O)c2ccc(F)cc2F)s1)c1ccco1 |  |  | 132 | 6.69 | > 100 | 178 | 73.3 |  | 15 | 124 |  |  |  | 100 | 
11 | COc1cc(-c2nc(NC(C)=O)sc2-c2ccncc2)cc(OC)c1OC |  |  |  |  | 3200 |  |  |  |  |  |  |  |  |  | 
12 | O=C(Nc1nc(-c2ccccc2)c(-c2nc3ccccc3c(=O)n2-c2ccc(Cl)cc2)s1)c1ccco1 | 607 | 14 | > 1000 | > 1000 | > 100 | > 1000 | > 1000 |  | 1 | 48.3 | 8 | 24 |  |  | 
13 | O=C(Nc1nc(-c2ccccc2)c(-c2nc3ccccc3c(=O)n2-c2ccccc2)s1)c1ccccc1 |  | 3 | > 1000 | > 1000 | > 100 | > 1000 | > 1000 |  |  | 111 |  |  |  |  | 1
14 | COc1ccc(C(=O)Nc2nc(-c3ccccc3)c(-c3nc4ccccc4c(=O)n3-c3ccc(OC)cc3)s2)cc1 | > 10000 | 1 | > 1000 | > 1000 | > 100 | > 1000 | > 1000 |  |  | 4.63 | 10 | 17 |  |  | 
15 | COc1ccc(-n2c(-c3sc(NC(=O)c4ccccc4)nc3-c3ccccc3)nc3ccccc3c2=O)cc1 | 1320 | 17 | > 1000 | > 1000 | > 100 | > 1000 | > 1000 |  |  | 8.23 | 3 |  |  |  | 10
16 | Cc1ccc(-n2c(-c3sc(NC(=O)c4ccco4)nc3-c3ccccc3)nc3ccccc3c2=O)cc1 | 1840 | 6 | > 1000 | > 1000 | > 100 | > 1000 | > 1000 |  |  | 25.4 | 1 | 25 |  |  | 
17 | CC[C@@H]1CN2C(=O)N(C)c3nc(-c4cc(Cl)cc(Cl)c4Cl)[nH]c3C2=N1 |  |  | 2700 | 805 | 30000 | 1700 | 6040 |  |  |  |  |  |  |  | 
18 | Cc1ccc(-n2c(-c3sc(NC(=O)c4ccccc4)nc3-c3ccccc3)nc3ccccc3c2=O)cc1 | 806 | 17 | > 1000 | > 1000 | > 100 | > 1000 | > 1000 |  |  | 9.05 |  |  |  |  | 23
19 | COc1ccc(C(=O)Nc2nc(-c3ccccc3)c(-c3nc4ccccc4c(=O)n3-c3ccccc3)s2)cc1 |  | 1 | > 1000 | > 1000 | > 100 | > 1000 | > 1000 |  |  | 174 | 20 |  |  |  | 11
